# TNF death inh: inhibitors of TNF-alpha triggered necroptosis, primary screen, cell-based, Jurkat FADD-/-, single concentration. Jurkat FADD-/- TNF necroptosis rescue, ATP luminescence, 24 h; 0 = TNF only, 100 = no-TNF cells. activation (protection from cell death), % at 10 µM. 0.068% of 220,000 active;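 active = activation, meaning protection from cell death, of at least 50% relative to plate controls; inactive = activation below 50%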;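 note: necroptosis triggered by 40 ng/mL TNF-alpha added together with compound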
# Rad51 HR inh: human RAD51 strand exchange inhibitors, primary screen, biochemical, fluorescence; 0.085% of 200,000 active; inhibition, % at 10 µM; DNA repair protein RAD51 homolog 1 (Homo sapiens), Q06609; hRad51 DNA strand exchange, fluorescence dequenching;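 active = inhibition above 40% at the single screening dose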;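 note: 0% = DMSO control wells and 100% = blanks with heterologous ssDNA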
# Target sequence (Q06609 whole entry, looked up): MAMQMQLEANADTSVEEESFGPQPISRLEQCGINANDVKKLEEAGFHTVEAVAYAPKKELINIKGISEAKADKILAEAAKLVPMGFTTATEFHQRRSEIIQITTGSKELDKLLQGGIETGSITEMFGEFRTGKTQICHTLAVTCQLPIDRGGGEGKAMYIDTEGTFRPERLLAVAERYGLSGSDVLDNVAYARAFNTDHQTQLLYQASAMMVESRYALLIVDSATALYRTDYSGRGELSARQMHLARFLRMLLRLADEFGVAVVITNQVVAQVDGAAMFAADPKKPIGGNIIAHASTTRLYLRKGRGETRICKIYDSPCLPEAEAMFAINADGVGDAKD
#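 Test system: preformed human Rad51 ssDNA filaments; also added: Donor/quencher-labelled 47-bp dsDNA substrate; doses: 10 µM final, single point; times: 37 °C 15-min filament assembly, 30-min compound preincubation, 15-min exchange; detection: FRET fluorescence dequenching, excitation 485 nm, emission 520 nm; read-out basis: Fluorescence-based percent inhibition, control- and blank-normalised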
# zVAD death inh: inhibitors of zVAD-triggered necroptosis, primary screen, L929 cells. L929 zVAD necroptosis rescue, ATP luminescence, 24 h; with zVAD 60 µM. viability rescue, % at 10 µM. 0.38% of 220,000 active. AID 1377, 2008;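 active = activation, scaled between plate controls, above about 75%, limit read from the data; inactive = activation under that limit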;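 note: 0% = zVAD with DMSO and 100% = DMSO alone without zVAD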
# sdo1 growth: growth rescue of sdo1-depleted yeast, primary screen, S. cerevisiae, bone marrow failure model | S. cerevisiae sdo1-depleted JHY4D growth rescue, OD600 30 h; active compounds read high; pdr5 snq2 efflux-pump mutant strain | z-score at 10 µM | 0.21% of 140,000 active;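 active = z-score above 3 at both the 24 hr and the 30 hr optical density reads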;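 note: z-score against mean and SD of all compound wells on the same plate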
# SDO1 rescue DR: SDO1-depleted yeast growth rescue, concentration-response, diseases of bone marrow failure, JHY4D, OD600; OD recovery (no concentration beside the values); S. cerevisiae JHY4D (SDO1-depleted) growth rescue, 30 h; active compounds read high; efflux-deficient strain, SNQ2 and PDR5 mutated; shares compounds with sdo1 growth; 44% of 440 active;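 active = yeast growth recovered at 30 hours, either rising with dose fitted slope above 0.001 or with average optical density gain above 0.07, some results past the limit were not filed as active; inactive = growth falling with dose or no effect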;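 note: gain in OD600 from 0 h to 30 h averaged across all seven doses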
# * = called active by the depositor; . = not tested or not shown. Rows were chosen to be rich in hits. Some 0.64% of all compounds tested hit in one or more screens of this group.
SMILES,TNF death inh,Rad51 HR inh,zVAD death inh,sdo1 growth,others
O=c1ccc(OCCOc2ccccc2)nn1-c1ccccc1,1,.,0,12*,SDO1 rescue DR=0.082*
Cc1ccc(CC2SC(=O)NC2=O)cc1Cl (stereo not drawn),20,13,84*,0.86,
CC(NC(=O)c1cc(Br)ccc1Cl)c1ccccc1 (stereo not drawn),80*,9,1,.,
CCCCN1CCCC1CNC(=O)c1cc(C#N)c2ccccc2c1OC (stereo not drawn),.,-1,.,.,
O=C(Nc1ccc2c(c1)OCO2)C1CCCN(S(=O)(=O)Cc2ccccc2)C1 (stereo not drawn),-1,7,0,2.4,SDO1 rescue DR=0.082*
O=C(Nc1ccccc1)N(O)c1ccc(Cl)cc1,7,5,0,3.3*,SDO1 rescue DR=0.081*
NC(=NC(=O)c1ccc(Cl)cc1)N1N=CCC1c1ccccc1 (stereo not drawn),0,18,1,.,
CC(=Nc1ccccc1)C1=C(O)CC(C)(C)CC1=O,0,.,0,.,
CN(C)CC1CCCCC1C1(O)c2ccccc2CSc2sccc21 (stereo not drawn),4,9,0,0.12,
COc1ccccc1NC(=O)C1CCCN(S(=O)(=O)c2cnc[nH]2)C1 (stereo not drawn),0,-2,1,1.5,SDO1 rescue DR=0.043
COc1ccc(N2CCN(C(=O)c3cn(C)c(=O)c4c3c3ccccc3n4C)CC2)cc1,2,132*,2,-1.2,
COc1ccc(/C=N/N=C2\SC(CC(=O)O)C(=O)N2c2ccccc2)cc1 (stereo not drawn),0,0,0,1.3,
CC(C)NC(=O)c1ccccc1NC(=O)CN(c1ccc2c(c1)OCO2)S(C)(=O)=O,0,0,0,3.1*,SDO1 rescue DR=0.068
O=C(c1[nH]ncc1-c1ccccc1)C1CO1 (stereo not drawn),-1,14,1,.,
Cc1cc(NC(=O)CSc2nnnn2C)n(-c2ccccc2)n1,-1,18,0,0.89,
Cn1ncc([N+](=O)[O-])c1C(=O)n1nnc2ccccc21,-1,5,1,.,
COc1ccc(CCN(Cc2cc3cccc(C)c3n3nnnc23)C(=O)c2ccncc2)cc1OC,2,8,0,.,
Cc1c(C(=O)NN2CCOCC2)oc2c1ccc1ccccc12,0,21,6,.,
Cc1ccc2oc(=O)c3cc(C(=O)Nc4cc(-c5cccc(F)c5)no4)sc3c2c1,1,.,.,-0.51,
N#Cc1nc(-c2ccc(F)cc2)oc1NCc1ccccc1,1,3,0,-1.2,
COc1ccc2nc(NC(=O)C3CCN(S(=O)(=O)c4cccc5nsnc45)CC3)sc2c1,-6,6,77*,-1.4,
Cc1cc(NS(=O)(=O)c2ccc(NC(=S)NC(=O)c3ccccc3)cc2)no1,0,2,0,2.1,SDO1 rescue DR=0.069
CCSC1=N/C(=C\c2ccc(OC)cc2)C(=O)N1,2,7,3,-0.37,
COc1ccc(-c2nnc(SCC(=O)Nc3ccccc3OC)o2)cc1,-1,10,0,7.5*,SDO1 rescue DR=0.1*
O=S(=O)(Nc1ccc(O)c(CN2CCCCC2)c1)c1ccccc1,-2,57*,1,-0.2,
SMILES,TNF death inh,Rad51 HR inh,zVAD death inh,sdo1 growth,others
Cc1cnc(NC(=O)CSc2ccc(Cl)cc2)s1,1,9,0,-0.49,
O=C(Nc1ccc(S(=O)(=O)Nc2nccs2)cc1)c1ccc(S(=O)(=O)N2CCOCC2)cc1,1,5,3,0.53,
COc1ccc(Cn2c(-c3ccc(C)cc3)c[n+]3ccccc23)cc1,-3,-1,0,1,
COc1ccccc1NC(=O)c1nn(-c2cccc(C(F)(F)F)c2)ccc1=O,-2,1,0,7.2*,SDO1 rescue DR=0.045
Cc1csc(Nc2ccccc2)[n+]1-c1ccccc1,56*,-3,1,.,
Cc1ccccc1-n1ncc2c(SCC(=O)N3c4ccccc4CC3C)ncnc21 (stereo not drawn),-3,-7,0,-0.28,
COc1ccccc1NC(=O)CSc1nc(C)c2c(c1C#N)CCCC2,1,-10,0,1.9,SDO1 rescue DR=0.078*
Cc1ccccc1NC(=O)NCC1CCCO1 (stereo not drawn),1,42*,1,1.2,
CC(=O)N1CCC(=NNc2ccc(S(=O)(=O)N3CCOCC3)cc2[N+](=O)[O-])CC1,2,1,-1,12*,SDO1 rescue DR=0.044
CCCS(=O)(=O)N1CCCC(C(=O)N2CCN(C(=O)OCC)CC2)C1 (stereo not drawn),-1,69*,0,-0.24,
O=[N+]([O-])/C(C(Cl)=C(Cl)Cl)=C(/Sc1ccccc1)N1CCCCC1,-21,26,2,.,
CCOC(=O)Nc1nnc(-c2ccccc2OC)s1,0,16,0,-1.6,
Cc1onc(-c2c(Cl)cccc2Cl)c1C(=O)Nn1cnnc1,-3,44*,0,0.7,
CN=C(Cc1ccccc1)C1=C(O)CC(C)(C)CC1=O,87*,.,53,.,
CC(C(=O)NC1CCCC1)N(C(=O)c1snc(C(N)=O)c1N)c1ccc2c(c1)OCCO2 (stereo not drawn),-2,-3,0,14*,SDO1 rescue DR=0.08*
Cc1ccc(F)cc1NC(=O)Nc1cc(C(C)(C)C)nn1C,6,0,34,.,
CC(C)NC1CS(=O)(=O)CC1O (stereo not drawn),0,1,1,5.5*,SDO1 rescue DR=0.095*
CC(=O)c1sc(NC(=O)c2cc3c(C)nn(-c4ccccc4)c3s2)nc1C,-1,2,0,4*,SDO1 rescue DR=0.11*
CCN(CC)C(=O)C(=O)N/N=C/c1ccc(F)cc1,1,4,14,.,
Cc1sc2ncn(Cc3ccccc3F)c(=O)c2c1C,95*,-23,1,.,
Cc1ccc(S(=O)(=O)NCC(=O)OCN2C(=O)c3ccccc3C2=O)cc1,0,21,0,0.05,
COc1ccc(NC(=O)c2ccc(OC(=S)N(C)c3ccc(OC)cc3)cc2)cc1,68*,0,0,-0.33,
COc1ccc(-c2cc(=O)c3c(O)c(OC)c(O)cc3o2)cc1,-4,-2,1,.,
O=[N+]([O-])c1ccc(Cl)cc1N1CCOCC1,1,-11,0,.,
CCc1ccc(-c2c(C)sc(NC(C)=O)c2C(N)=O)cc1,-15,-7,78*,-0.57,
Clc1cccc(Cl)c1Cn1ccc(C2CC2)n1,97*,-4,2,.,
CCOC(=O)c1cccc(P(C)(C)=O)c1,1,4,0,0.65,
O=C(Nc1ccccn1)C1COc2ccccc2O1 (stereo not drawn),30,-7,1,-0.02,
Cc1nn(-c2ccccc2)c(C)c1NC(=O)c1cccs1,1,0,2,3.3*,SDO1 rescue DR=0.065*

# Screening results as filed in PubChem.
